Read-outs that look alike come from different tables or passages of the source.
Assays:
[1] = biological target: T1, KOR (Mus musculus, UniProt P33534); test: Radioligand competition binding assay, KOR
[2] = biological target: T2, DOR (Mus musculus, UniProt P32300); test: Radioligand competition binding assay, DOR
[3] = system: mice; test: Warm-water tail immersion assay; format: in vivo, mouse; conditions: for Blockage of the morphine-mediated antinociception: 10 mg/kg s.c. in the presence of morphine (10 mg/kg)
Summary of the method: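 Male Swiss-Webster mice (23–35 g, 7–8 weeks), n = 5 per group. Single test-compound dose of 10 mg/kg given subcutaneously at time 0. Tail-flick latency measured in water at 56 ± 0.1 °C. Saline served as negative control and morphine as positive control. Response expressed as % maximum possible effect, reported as mean ± SD.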

[4] = biological target: T3, MOR (Mus musculus, UniProt P42866); test: Radioligand competition binding assay, MOR; conditions: for Selectivity δ/μ: ratio of Ki values DOR/MOR
[5] = Solubility observed during testing; format: physicochemical; conditions: during binding/functional testing
[6] = biological target: T3, MOR; test: MOR [35S]-GTPγS functional assay; format: biochemical
[7] = biological target: T1, KOR; test: KOR [35S]GTPγS functional assay; format: biochemical
[8] = biological target: T2, DOR; test: DOR [35S]GTPγS functional assay; format: biochemical
[9] = biological target: T3, MOR; test: Calcium flux assay in Gqi5-transfected MOR-CHO cells; format: cell-based; conditions: 0.3 nM to 3 μM
Summary of the method: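 Gqi5 cDNA lipofected into MOR-CHO cells, 4 h at 37 °C/5% CO2, then trypsinized, plated at […] and grown to confluence. At 48 h post-transfection, cells loaded 45 min with fluo-4 AM plus probenecid in HBSS–HEPES–Ca–Mg buffer. Test compound (0.3 nM–3 μM) given for agonist activity; Ca2+ read as RFU peak. Triplicate doses; ≥4 repeats.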

[10] = Metabolic stability in human liver microsomes; format: in vitro ADME
[11] = Metabolic stability in rat liver microsomes; format: in vitro ADME
[12] = system: morphine-pelleted mice; test: Opioid withdrawal study in chronic morphine-pelleted mice; format: in vivo, mouse
[13] = biological target: hERG potassium channel (Homo sapiens, UniProt Q12809); test: hERG automated patch-clamp assay in CHO-K1 cells; conditions: ratio of hERG IC50 values vs NAN
[14] = biological target: T1, KOR; conditions: [35S]GTPγS; cited from earlier work
[15] = biological target: T2, DOR; conditions: [35S]GTPγS; cited from earlier work
[16] = system: morphine-pelleted mice; conditions: 50 mg/kg; cited from earlier work
[17] = biological target: T3, MOR; conditions: low MOR-expressing CHO cells and mouse thalamus; cited from earlier work

## O=C(N[C@@H]1CC[C@@]2(O)[C@H]3Cc4ccc(O)c5c4[C@@]2(CCN3CC2CC2)[C@H]1O5)c1cccc2c(Cl)c[nH]c12 [Compound 7, 17-Cyclopropylmethyl-3,14β-dihydroxy-4,5α-epoxy-6β-(3-chloro-indole-7-carboxamido)morphinan]
[1]
  Ki: 0.33 ± 0.05 nM
[2]
  Ki: 4.43 ± 1.06 nM
[3]; 10 mg/kg s.c., 56 °C
  Antinociception effect (% MPE): noticeable antinociception

## CC(=O)c1c[nH]c2c(C(=O)N[C@@H]3CC[C@@]4(O)[C@H]5Cc6ccc(O)c7c6[C@@]4(CCN5CC4CC4)[C@H]3O7)cccc12 [Compound 11, 17-Cyclopropylmethyl-3,14β-dihydroxy-4,5α-epoxy-6β-(3-acetyl-indole-7-carboxamido)morphinan]
[4]
  Selectivity δ/μ: < 1.6
[4]; ratio of Ki values KOR/MOR
  Selectivity κ/μ: <0.3
[2]
  Ki: 81.1 ± 9.98 nM
[5]
  Solubility observed in the in vitro assay: poor solubility

## O=C(N[C@@H]1CC[C@@]2(O)[C@H]3Cc4ccc(O)c5c4[C@@]2(CCN3CC2CC2)[C@H]1O5)c1cccc2c(C3CCCC3)c[nH]c12 [Compound 15, 17-Cyclopropylmethyl-3,14β-dihydroxy-4,5α-epoxy-6β-(3-cyclo-pentyl-indole-7-carboxamido)morphinan]
[2]
  Ki: 9.88 ± 1.13 nM
[6]
  EC50: 2.28 ± 0.59 nM

## O=C(N[C@H]1CC[C@@]2(O)[C@H]3Cc4ccc(O)c5c4[C@@]2(CCN3CC2CC2)[C@H]1O5)c1cccc2cc(Br)[nH]c12 [Compound 18, 17-Cyclopropylmethyl-3,14β-dihydroxy-4,5α-epoxy-6α-(2-bromo-indole-7-carboxamido)morphinan]
[2]
  Ki: 6.73 ± 1 nM
[6]
  EC50: 2.36 ± 0.7 nM
[3]
  Blockage of the morphine-mediated antinociception: different degrees of inhibition of morphine’s antinociceptive effect

## Cc1cc2cccc(C(=O)N[C@H]3CC[C@@]4(O)[C@H]5Cc6ccc(O)c7c6[C@@]4(CCN5CC4CC4)[C@H]3O7)c2[nH]1.Cl [Compound 21, 17-Cyclopropylmethyl-3,14β-dihydroxy-4,5α-epoxy-6α-(2-methyl-indole-7-carboxamido)morphinan]
[4]
  Selectivity δ/μ: 27.3
[2]
  Ki: 16 ± 1.09 nM
[7]; KOR EC50 (nM), mean ± SEM
  EC50: 6.65 ± 0.78 nM
[7]; relative to KOR full agonist U50,488H
  KOR Emax(% max of U50,488H): 48.28 ± 1.45%
[8]; DOR EC50 (nM), mean ± SEM
  EC50: 4.99 ± 0.21 nM
[8]; relative to DOR full agonist SNC80
  DOR Emax(% max of SNC80): 76.82 ± 4.82%
[9]
  Agonist activity to increase the intracellular calcium concentration: no obvious agonist activity
[3]
  Blockage of the morphine-mediated antinociception: different degrees of inhibition of morphine’s antinociceptive effect
[10]
  CLint scaled: < 38.5 mL/min/kg
[11]
  CLint scaled: < 38.5 mL/min/kg
[12]; 40 mg/kg, vs 1 mg/kg naloxone
  Jumps: not significantly different from those at 1 mg/kg naloxone
[12]; all doses up to 80 mg/kg, vs 1 mg/kg naloxone
  Paw tremors: significantly fewer paw tremors
[12]; all the doses tested, vs 1 mg/kg naloxone
  Wet-dog shakes: did not precipitate more wet-dog shakes
[13]
  Improvement of hERG profile in comparison to NAN (fold): seven-fold

## CC(=O)c1c[nH]c2c(C(=O)N[C@H]3CC[C@@]4(O)[C@H]5Cc6ccc(O)c7c6[C@@]4(CCN5CC4CC4)[C@H]3O7)cccc12 [Compound 28, 17-Cyclopropylmethyl-3,14β-dihydroxy-4,5α-epoxy-6α-(3-acetyl-indole-7-carboxamido)morphinan]
[1]
  Ki: 6.39 ± 1.07 nM
[2]
  Ki: 10.9 ± 1.58 nM

## O=C(N[C@H]1CC[C@@]2(O)[C@H]3Cc4ccc(O)c5c4[C@@]2(CCN3CC2CC2)[C@H]1O5)c1cccc2cc[nH]c12 [NAN, 17-cyclopropylmethyl-3,14β-dihydroxy-4,5α-epoxy-6α-(indole-7-carboxamido)morphinan]
[14]
  KOR Emax(% max of U50,488H): 73.90 ± 3.69%
[15]
  DOR Emax(% max of SNC80): 26.67 ± 1.17%
[16]
  Paw tremors: seemingly more paw tremors
  Wet-dog shakes and jumps: did not induce significant wet-dog shakes and jumps

## O=C(N[C@@H]1CC[C@@]2(O)[C@H]3Cc4ccc(O)c5c4[C@@]2(CCN3CC2CC2)[C@H]1O5)c1ccncc1 [NAP, 17-Cyclopropylmethyl-3,14β-dihydroxy-4,5α-epoxy-6β-[(4′-pyridyl)carboxamido]morphinan]
[17]
  Shift of DAMGO concentration effect curve: parallel rightward shift in the concentration effect curve of MOR full agonist DAMGO

## O=C(N[C@H]1CC[C@@]2(O)[C@H]3Cc4ccc(O)c5c4[C@@]2(CCN3CC2CC2)[C@H]1O5)c1cc2ccccc2cn1 [NAQ, 17-cyclopropylmethyl-3,14β-dihydroxy-4,5α-epoxy-6α-(isoquinoline-3-carboxamido)-morphinan]
[17]
  Shift of DAMGO concentration effect curve: parallel rightward shift in the concentration effect curve of MOR full agonist DAMGO

## C=CCN1CC[C@]23c4c5ccc(O)c4O[C@H]2C(=O)CC[C@@]3(O)[C@H]1C5 [NLX, naloxone, reference compound]
[12]; 1 mg/kg s.c.
  Withdrawal symptoms: induced significant withdrawal symptoms

— publication PMC10546487 (Journal of medicinal chemistry, 2022)
